Source: PubChem
Apaf1 inhib – human Apaf-1 inhibition; reconstituted apoptosome caspase-3 activity, DEVD-Rh110 fluorescence; inhibition, % at 20 µM; AID 489030; 330,000 tested, 0.71% active; active = inhibition of at least 40% at 20 µM;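 note: plate controls were DMSO wells for no effect and DEVD-CHO caspase inhibitor wells for full effect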
Target sequence (O14727 whole entry, looked up): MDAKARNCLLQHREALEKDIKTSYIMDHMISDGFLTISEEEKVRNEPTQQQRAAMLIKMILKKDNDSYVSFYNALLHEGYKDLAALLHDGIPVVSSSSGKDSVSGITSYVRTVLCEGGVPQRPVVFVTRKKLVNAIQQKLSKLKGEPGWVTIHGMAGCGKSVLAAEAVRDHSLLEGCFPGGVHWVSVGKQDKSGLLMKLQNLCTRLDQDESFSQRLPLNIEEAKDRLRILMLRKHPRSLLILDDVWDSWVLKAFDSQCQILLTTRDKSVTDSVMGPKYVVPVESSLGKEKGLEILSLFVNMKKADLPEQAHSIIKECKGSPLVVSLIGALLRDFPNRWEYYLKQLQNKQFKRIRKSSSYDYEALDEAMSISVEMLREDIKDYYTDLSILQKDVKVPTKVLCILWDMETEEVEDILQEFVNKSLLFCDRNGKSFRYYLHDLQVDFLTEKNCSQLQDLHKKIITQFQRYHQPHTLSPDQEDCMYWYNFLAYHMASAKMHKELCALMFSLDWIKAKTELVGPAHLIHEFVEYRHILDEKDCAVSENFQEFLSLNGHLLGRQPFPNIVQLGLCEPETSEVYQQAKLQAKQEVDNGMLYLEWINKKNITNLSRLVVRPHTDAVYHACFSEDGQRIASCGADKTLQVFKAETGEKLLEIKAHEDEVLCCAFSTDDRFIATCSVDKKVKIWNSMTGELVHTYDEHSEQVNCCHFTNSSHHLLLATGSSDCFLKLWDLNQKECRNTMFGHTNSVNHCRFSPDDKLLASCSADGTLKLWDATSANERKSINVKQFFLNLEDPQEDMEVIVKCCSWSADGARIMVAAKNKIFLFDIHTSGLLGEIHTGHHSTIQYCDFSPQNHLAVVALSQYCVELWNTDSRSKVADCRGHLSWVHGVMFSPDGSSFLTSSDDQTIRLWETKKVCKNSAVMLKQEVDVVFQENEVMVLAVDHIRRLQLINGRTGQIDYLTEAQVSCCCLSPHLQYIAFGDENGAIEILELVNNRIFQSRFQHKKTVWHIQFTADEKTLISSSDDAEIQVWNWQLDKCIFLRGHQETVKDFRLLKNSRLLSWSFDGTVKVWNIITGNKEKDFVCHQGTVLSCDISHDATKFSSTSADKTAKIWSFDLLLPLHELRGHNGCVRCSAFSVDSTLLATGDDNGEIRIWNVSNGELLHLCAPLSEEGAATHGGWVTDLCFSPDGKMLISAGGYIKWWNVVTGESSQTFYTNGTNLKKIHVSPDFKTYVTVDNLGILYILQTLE
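Material: reconstituted apoptosome with Apaf-1, cytochrome c, caspase-9, procaspase-3, dATP. Technique: Rh110 fluorescence intensity. Buffer or medium: pH 7.5 Hepes buffer with CHAPS, BSA, DTT. Times: 30 min plus 50 min, RT.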
Mdm2-MdmX inh – disrupts the human Mdm2-MdmX interaction; O15151+Q00987; SaOS-2 split-luciferase Mdm2/MdmX complementation, luminescence; inhibition, % at 8 µM; 330,000 tested, 3% active; AID 485346;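 active = inhibition of at least 50% at 8 µM in the primary screen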
CHOP UPR activ – apoptotic UPR (CHOP) activation. AID 449763. activation, % at 10 µM. CHO-CHOP luciferase reporter, luminescence; percent of tunicamycin response over DMSO baseline. 330,000 tested, 0.34% active;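 active = at 10 µM dose, activation of 40% or more, normalized to positive control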;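 note: 100% = tunicamycin at 10 µg/mL and 0% = DMSO alone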
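Assay system: CHO-CHOP cells, stable luciferase reporter of PERK-eIF2a-CHOP signalling / Buffer or medium: F12 plus 10% serum / Compound dosing: one dose, 10 µM in 0.5% DMSO / Times: 6 h compound treatment, 37 °C / Technique: luciferase luminescence / Read-out: % reporter activation, DMSO baseline versus tunicamycin full activation / Benchmarks: tunicamycin and DMSO controls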
XBP1 UPR activ – activators of adaptive arm of unfolded protein response (XBP1) | 330,000 tested, 0.33% active | CHO-XBP1 luciferase reporter, IRE1-XBP1 UPR activation, luminescence; percent of tunicamycin response, DMSO as zero | activation, % at 20 µM;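 active = versus positive control, 20 µM dose yields 30% or more activation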;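 note: 100% = tunicamycin at 10 µg/mL and 0% = DMSO only wells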
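assay system = CHO-XBP1 luciferase reporter cells | amount = 1000 cells/well | buffer or medium = F12 plus 10% FBS | compound dosing = single point, 20 µM final compound, 1% DMSO | incubation = 16-18 h cell attachment at 37 °C, then 6 h compound exposure | detection = Steady-Glo luminescence read | controls = tunicamycin 10 µg/mL and vehicle-only wells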
UBC13 polyUb – inhibitors of human UBC13 polyubiquitin chain formation; P61088; TR-FRET; inhibition, % at 20 µM; 330,000 tested, 0.47% active; in the data active = inhibition above about 45%, passing the limit was not always enough
UPR CHOP confirm – apoptotic UPR (CHOP) activation, confirmed. AID 463112. activation, % at 10 µM. CHO-CHOP cells, CHOP-luciferase reporter luminescence; percent of tunicamycin response, DMSO as zero. shares compounds with CHOP UPR activ. 1,000 tested, 64% active; in the data active = activation above about 33%;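 note: 0% = DMSO wells and 100% = tunicamycin 10 µg/mL wells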
XBP1 UPR conf – confirmation of adaptive unfolded protein response (XBP1) activators | AID 485299 | CHO-XBP1 IRE1-XBP1 luciferase reporter, luminescence | shares compounds with XBP1 UPR activ | activation, % at 20 µM | 1,000 tested, 63% active;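 active = reporter signal at least 30% of the positive control's activation in two or more of four replicate wells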;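 note: plate controls were DMSO negative control for no effect and tunicamycin 10 µg/mL positive control for full effect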
Mdm2-MdmX conf – human Mdm2/MdmX binding inhibition, confirmed; 10,000 tested, 55% active; AID 489028; luminescent assay; inhibition, % at 8 µM; shares compounds with Mdm2-MdmX inh; in the data active = inhibition above about 40%
Full FLuc ctr – counter-screen for Mdm2/MdmX inhibitors: full-length luciferase | inhibition, % at 8 µM | shares compounds with Mdm2-MdmX inh | SaOS-2 full-length luciferase counterscreen, luminescence | 6,200 tested, 77% active;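 active = mean inhibition at 8 µM reaching about 37%, which flags the compound as non-specific, limit read from the data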;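 note: p53-null SaOS-2 cells with luciferase driven by a doxycycline-inducible promoter; compound on cells about two nights before reading with doxycycline added after day one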
* hit, by the source's call; / = no result shown. Hits are enriched below; roughly 4.1% of the tested compounds scored in any of these assays.

SMILES	Apaf1 inhib	Mdm2-MdmX inh	CHOP UPR activ	XBP1 UPR activ	UBC13 polyUb	UPR CHOP confirm	Mdm2-MdmX conf	Full FLuc ctr	others
CCCCC1CCC(C(=O)N(CCCC)c2c(N)n(CCCC)c(=O)[nH]c2=O)CC1 (stereo unspecified)	7	99*	115*	13	-7	35*	28	/
Cc1ccc(C(=O)COC(=O)c2nc(Cl)ccc2Cl)cc1	12	17	1	-2	9	/	/	/
C/C(=N\NC(=O)c1cc(Br)ccc1O)c1ccccn1	0	57*	213*	3	-17	223*	39	50*
CC(C)OC(=O)CCC1(C(=O)O)CCC(=O)NC1 (stereo unspecified)	-15	-11	2	-1	-2	/	/	/
CC(C)n1c2ccccc2c2nnc(SCC(=O)Nc3ccccc3C(=O)O)nc21	4	-5	1	3	26	/	/	/
Cc1oc2ccc(OC(=O)c3cccs3)cc2c1C(=O)OC(C)C	12	-5	5	6	2	/	/	/
CCOC(=O)N1CCC(NC(=O)c2ccc3c(c2)N(CC)CCS3)CC1	1	19	2	-4	25	/	/	/
CN(C(=O)CSc1cc(C(=O)c2nccn2C)c2ccccc2n1)c1ccccc1	1	53*	95*	27	7	94*	63*	81*
O=C(C[n+]1cccc(NC(=O)c2ccccc2)c1)c1cccc([N+](=O)[O-])c1	-16	-13	2	-1	2	/	/	/
COc1cc(Cl)c(NC2=CC(=O)C(=O)c3ccccc32)c(OC)c1	92*	53*	51*	13	-284	18	59*	50*
O=C(COC(=O)c1cccc(OC(F)F)c1)Nc1cccc(S(=O)(=O)N2CCCC2)c1	5	15	1	-4	0	/	/	/
Cc1cc(NC(=O)c2cc(-c3ccccn3)nc3ccc(Br)cc23)no1	-7	66*	58*	34*	-26	61*	23	/	XBP1 UPR conf=33*
C/C(=N\NC(=O)c1ccc(Cl)c(Cl)c1)c1ccccn1	2	83*	367*	4	-3	322*	81*	26
Cc1cccc(Cn2cc(/C=C/[N+](=O)[O-])c3ccccc32)c1	-2	58*	50*	53*	3	218*	15	/
O=P(CCC(F)(F)F)(CCC(F)(F)F)CCC(F)(F)F	-1	6	0	-2	2	/	/	/
Cc1cc(C(=O)c2ccc(Cl)cc2)c(NC(=O)CCl)s1	26	67*	50*	7	6	46*	6	/
Cc1ccc(C)c(NC(=O)c2cc(-c3cc(C)c(C)cc3O)n[nH]2)c1	6	25	4	2	0	/	/	/
CCOC(=O)CN1CCC(c2cc(-c3ccc(Cl)cc3)n[nH]2)CC1	18	-4	1	1	3	/	/	/
COc1ccc(-n2nc(C(=O)NCc3ccco3)c3c4ccccc4n(C)c3c2=O)cc1	-1	-30	5	4	39	/	/	/
COc1cc(/C=C/C(=O)OCC(=O)c2ccc3c(c2)NC(=O)CO3)ccc1OC(F)F	5	-20	-1	0	-23	/	/	/
O=C(c1ccccc1)N1CCN(CC(O)COc2cccc3ccccc23)CC1 (stereo unspecified)	5	-3	0	0	-1	/	/	/
O=C(Cn1cnnn1)NC1CCCN(Cc2ccccc2F)C1 (stereo unspecified)	-5	-3	0	0	4	/	/	/
Nc1nc(-c2ccc3ccccc3c2)c(C2(O)C(=O)Nc3c(Br)cc(F)cc32)s1 (stereo unspecified)	-4	5	-1	0	11	/	/	/
O=Nc1c(O)[nH]c2ccc(F)cc12	-4	2	-3	-1	6	/	/	/
O=[N+]([O-])c1cc(S(=O)(=O)C(F)(F)F)ccc1Sc1nc2ccccc2[nH]1	-3	57*	43*	-9	-19	5	12	/
SMILES	Apaf1 inhib	Mdm2-MdmX inh	CHOP UPR activ	XBP1 UPR activ	UBC13 polyUb	UPR CHOP confirm	Mdm2-MdmX conf	Full FLuc ctr	others
C/C(=N\NC(=O)c1cc(-c2cccs2)nc2ccccc12)c1ccccn1	5	80*	248*	6	4	198*	75*	28
Cc1ccc(NC(=O)CSCC(=O)N2CCN(Cc3ccc4c(c3)OCO4)CC2)cc1	8	8	0	-4	4	/	/	/
COc1cc(/C=C(/C#N)c2nc3ccccc3[nH]2)ccc1OCC(=O)Nc1ccccc1C(C)C	-16	100*	76*	-6	-10	64*	79*	52*
COc1ccc(/C=N/Nc2cc(C)nc(-n3nc(C)cc3C)n2)c(OC)c1	12	55*	142*	10	12	88*	38	48*
C/C(=N\NC(=O)c1cccc2ccccc12)c1ccccn1	5	96*	332*	1	-14	339*	38	30
COc1cccc(/C=N/Nc2nc(Nc3ccccc3)nc(-n3nc(C)cc3C)n2)c1O	6	57*	93*	10	-5	95*	23	/
CCCCNC(=O)c1cc2ccccc2s1	4	-9	5	4	-7	/	/	/
N#Cc1ccc(N/N=C/c2cn(-c3ccccc3)nc2-c2ccccc2)c([N+](=O)[O-])c1	3	91*	107*	43*	-48	108*	5	/	XBP1 UPR conf=122*
CCOc1ccc(NC(=O)CN(C)C(=O)c2ccccc2-n2cnnn2)cc1OCC	7	12	0	0	-2	/	/	/
O=C(CCl)N1N=C(c2cccs2)CC1c1ccco1 (stereo unspecified)	-11	100*	59*	-8	16	34*	99*	53*
Cc1cccc(NC(=S)N(C)C)c1C	-26	-7	1	0	-1	/	/	/
CCOC(=O)/C=c1\s/c(=C\c2ccc3cc(OC)ccc3c2)c(=O)n1CC(=O)NCC1CCCO1 (stereo unspecified)	17	74*	86*	371*	-6	131*	-4	/	XBP1 UPR conf=580*
O=C(Nc1ccc(Br)cc1)c1cc(-c2ccncc2)nc2ccccc12	27	62*	67*	122*	-15	29	51*	45*	XBP1 UPR conf=105*
C/C(=N\NC(=O)c1ccccc1OCc1ccc(F)cc1)c1ccccn1	15	93*	109*	18	10	99*	53*	45*
O=C(COC(=O)c1ccccc1C(=O)c1ccc(Cl)c([N+](=O)[O-])c1)NC1CCCCCC1	11	96*	85*	-4	6	36*	100*	51*
